STAT1 blocker = STAT1 signaling inhibitors, primary screen, cell-based, HTS, luciferase reporter | inhibition, % at 5.5 µM | NIH 3T3 STAT1-luciferase reporter, IFN-gamma, luminescence | 0.35% of 200,000 active;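 active means inhibition above a set limit, the mean inhibition across all tested compounds plus 3 SD, cut at about 34% in these data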;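 further: 0% = IFN-gamma with DMSO and 100% = IFN-gamma with 300 µM nifuroxazide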
APP 5'UTR act = activators of APP 5'UTR luciferase reporter, primary screen, SH-SY5Y cells | SH-SY5Y APP 5'UTR luciferase reporter, luminescence; zero percent = DMSO vehicle wells | activation, % at 2 µM | 1% of 190,000 active | AID 1276, 2008;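 active means activation above a set limit, based on mean plus 3 SD of controls, cut at about 140% in these data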
NF-kB neuron act = activators of NF-kB expression in neurons, primary screen, cell-based, HTS; human neuronal cells, NF-kB reporter expression; active compounds read high; fold change at 12.5 µM; 1.6% of 190,000 active; in the data active means fold change above about 3.3
STAT1 activator = STAT1 signaling activators, primary screen, cell-based, HTS, luciferase reporter. NIH 3T3 STAT1-luciferase reporter, IFN-gamma, luminescence; 100% = IFN-gamma alone, no compound. activation (% of control), % at 5.5 µM. 2.6% of 200,000 active. AID 932, 2007;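 active means activation above the screen-wide mean activation plus 3 SD, cut at about 130% in these data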;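 further: raw ratio to IFN-gamma control signal so 100% means no change and 0% no light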
STAT3 act = IL-6 driven STAT3 reporter potentiators, primary screen, U3A cells, luciferase, luminescence, MLSCN library; IL-6 STAT3-luciferase reporter; 100% = signal with IL-6 EC80 alone; AID 871, 2007; activation (% of control), % at 5.6 µM; 0.91% of 190,000 active;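 active means activation above the screen-wide mean of compound activation plus 3 SD, cut at about 130% in these data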;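 further: 0% = background luminescence of wells with medium and substrate only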
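Material: human U3A cells carrying STAT3-luciferase construct. Measured by: reporter luminescence signal. Timing: compound 1 h, then IL-6 6 h at 37 °C.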
STAT3 inh = IL-6 driven STAT3 reporter inhibitors, primary screen, U3A cells, luciferase, luminescence, MLSCN library; 0.89% of 190,000 active; inhibition, % at 5.5 µM; IL-6 STAT3-luciferase reporter; host cell line lacks STAT1;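 active means inhibition above the mean inhibition across all screened compounds plus 3 SD, cut at about 44% in these data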;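 further: 0% = DMSO only wells and 100% = 100 µM nifuroxazide control wells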
An asterisk follows results filed as active. Only some compounds are listed: those with a hit (about 4.9% of all), similar ones and a draw of the others.

CC(CN1CCOCC1)OC(=O)c1ccc2c(c1)OCCO2 (configuration not stated) was read as STAT1 blocker -42, APP 5'UTR act 33, NF-kB neuron act 2, STAT1 activator 138*, STAT3 act 122 and STAT3 inh -18.
For C/C(=C\C(=O)c1ccccc1)Nc1ccc(O)cc1 the results were STAT1 blocker -44, APP 5'UTR act 3, NF-kB neuron act 4.5*, STAT1 activator 140*, STAT3 act 95 and STAT3 inh 6.
C=CCSC1=N/C(=C\c2ccc(C)o2)C(=O)S1 was read as STAT1 blocker -5, APP 5'UTR act -8, NF-kB neuron act 1.7, STAT1 activator 103, STAT3 act 103 and STAT3 inh -3.
`CCCCNC(=O)Nc1nc2ccc(CC)cc2s1` gave STAT1 blocker -47, APP 5'UTR act 85, NF-kB neuron act 1.9, STAT1 activator 144*, STAT3 act 95 and STAT3 inh 14.
For O=C(CCCOc1ccc(Cl)cc1)N1CCCCC1 the results were STAT1 blocker -11, APP 5'UTR act 10, NF-kB neuron act 1.8, STAT1 activator 103, STAT3 act 99 and STAT3 inh 2.
For Cc1ccc(CNC(=O)Cn2c(=O)n(-c3ccccc3)c(=O)c3sccc32)cc1 the results were STAT1 blocker 13, APP 5'UTR act -4, NF-kB neuron act 1.2, STAT1 activator 86, STAT3 act 112 and STAT3 inh -14.
Screening O=C(CCSc1ccc(Cl)cc1)N1CCCCCC1 returned STAT1 blocker -35, APP 5'UTR act 38, NF-kB neuron act 2.3, STAT1 activator 132*, STAT3 act 103 and STAT3 inh 7.
CC(=O)c1c(C)[nH]c(C(=O)COC(=O)CCCOc2ccccc2)c1C was read as STAT1 blocker 4, APP 5'UTR act 0, NF-kB neuron act 1.1, STAT1 activator 96, STAT3 act 97 and STAT3 inh 9.
`COc1ccc(N2C(=O)CCC2=O)c(OC)c1` gave STAT1 blocker -45, APP 5'UTR act -8, NF-kB neuron act 1.1, STAT1 activator 140*, STAT3 act 99 and STAT3 inh 8.
For Cc1cc2ncc(-c3ccc(Cl)cc3)c(N)n2n1 the results were STAT1 blocker -32, APP 5'UTR act 45, NF-kB neuron act 1.2, STAT1 activator 129*, STAT3 act 113 and STAT3 inh -10.
`COC(c1ccccc1)c1nnc(CCC(=O)N(C)CCCC2CCCC2)o1` (configuration not stated) gave STAT1 blocker -20, APP 5'UTR act 9, NF-kB neuron act 1.8, STAT1 activator 117, STAT3 act 106 and STAT3 inh -2.
`COC(=O)Cc1ccc(NC(=O)c2ccc(Br)o2)cc1` gave STAT1 blocker -28, APP 5'UTR act 51, NF-kB neuron act 1.8, STAT1 activator 126, STAT3 act 95 and STAT3 inh 9.
For O=C1CC(c2ccco2)CC2=C1C1c3ccccc3C(=O)N1c1ccccc1N2 (configuration not stated) the results were STAT1 blocker -2, APP 5'UTR act 19, NF-kB neuron act 8.4*, STAT1 activator 101, STAT3 act 100 and STAT3 inh 3.
`Cc1ccc(NC(=O)c2ccc([N+](=O)[O-])o2)c(C)c1` gave STAT1 blocker -9, APP 5'UTR act 7, NF-kB neuron act 2, STAT1 activator 108, STAT3 act 85 and STAT3 inh 23.
`Cc1cc(NC(=O)c2cc([N+](=O)[O-])cc([N+](=O)[O-])c2C)no1` gave STAT1 blocker 4, APP 5'UTR act 19, NF-kB neuron act 1.1, STAT1 activator 95, STAT3 act 96 and STAT3 inh 6.
O=C(NCc1cccnc1)NC1(C(F)(F)F)Oc2ccccc2O1 was read as STAT1 blocker -3, APP 5'UTR act -15, NF-kB neuron act 3.5*, STAT1 activator 103, STAT3 act 97 and STAT3 inh 6.
`O=C(NC1CCCCC1)c1cccc(Cn2cc(Cl)cn2)c1` gave STAT1 blocker 6, APP 5'UTR act -15, NF-kB neuron act 1.3, STAT1 activator 94, STAT3 act 103 and STAT3 inh 3.
Fc1ccc(-c2cnn3c(-c4ccncc4)ccnc23)cc1 was read as STAT1 blocker -54, APP 5'UTR act 199*, NF-kB neuron act 6.4*, STAT1 activator 148*, STAT3 act 74 and STAT3 inh 37.
Cc1nc(-c2ccc(C(=O)Nc3ccccc3F)cc2)cs1 was read as STAT1 blocker 75*, APP 5'UTR act 112, NF-kB neuron act 3.4*, STAT1 activator 31, STAT3 act 25 and STAT3 inh 88*.
Screening CCn1c(C)cc(/C=C2\NC(=O)N(CC(=O)Nc3cccc(C)c3)C2=O)c1C returned STAT1 blocker 4, APP 5'UTR act 2, NF-kB neuron act 1.1, STAT1 activator 95, STAT3 act 117 and STAT3 inh -9.
COCCCNC(=O)c1cccn2c(=O)c3cc4ccccc4cc3nc12 was read as STAT1 blocker -19, APP 5'UTR act 110, NF-kB neuron act 0.14, STAT1 activator 118, STAT3 act 90 and STAT3 inh 15.
`COc1cc(/C=N/NC(=O)c2ccoc2C)ccc1O` gave STAT1 blocker -42, APP 5'UTR act 72, NF-kB neuron act 2.4, STAT1 activator 138*, STAT3 act 88 and STAT3 inh 13.
Screening O=C(O)c1ccccc1Nc1ccc([N+](=O)[O-])cc1 returned STAT1 blocker -44, APP 5'UTR act 3, NF-kB neuron act 2.3, STAT1 activator 139*, STAT3 act 110 and STAT3 inh -15.
Screening Oc1ccc(Cl)cc1-c1cc(-c2cccc(Br)c2)n[nH]1 returned STAT1 blocker 0, APP 5'UTR act 9, NF-kB neuron act 1.3, STAT1 activator 100, STAT3 act 97 and STAT3 inh 11.
Screening C/C(=N\Nc1ccc(Cl)c(C(=O)O)c1)c1ccc2c(c1)OCO2 returned STAT1 blocker -34, APP 5'UTR act 22, NF-kB neuron act 1.9, STAT1 activator 131*, STAT3 act 108 and STAT3 inh -8.
CN(C)c1ccc(/C=C(\Cl)c2nc3ccccc3s2)cc1 was read as STAT1 blocker -40, APP 5'UTR act 118, NF-kB neuron act 0.8, STAT1 activator 136*, STAT3 act 68 and STAT3 inh 40.

Compound activity as filed in PubChem.
